The record followed here is ChEMBL document CHEMBL1128453, “Peptidyl alpha-ketoheterocyclic inhibitors of human neutrophil elastase. 3. In vitro and in vivo potency of a series of peptidyl alpha-ketobenzoxazoles” (J Med Chem, 1995).

One experiment deals with T1, Neutrophil elastase (Homo sapiens, UniProt P08246).
T1 sequence (P08246 whole entry): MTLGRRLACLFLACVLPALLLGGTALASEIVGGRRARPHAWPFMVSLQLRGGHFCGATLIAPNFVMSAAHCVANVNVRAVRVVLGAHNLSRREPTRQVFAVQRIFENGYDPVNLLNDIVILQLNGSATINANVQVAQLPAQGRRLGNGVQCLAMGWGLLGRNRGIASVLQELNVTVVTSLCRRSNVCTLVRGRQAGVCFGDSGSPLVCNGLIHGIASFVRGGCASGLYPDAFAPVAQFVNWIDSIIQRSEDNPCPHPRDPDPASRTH
Description: Inhibition of human neutrophil elastase-catalyzed hydrolysis of the synthetic substrate MeO-Suc-Ala-Ala-Pro-Val-pNa.

Experiment [1] concerns Cricetinae gen. sp. Description: Dose interval reported as the longest interval at which significant inhibition of HNE induced uM Dose of HNE used was 400 ug/hamster. The class given is functional. The gist of the method:
(§1)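 Male Syrian hamsters (90–110 g), anaesthetised with brevital sodium (30 mg/kg ip), received intratracheal HNE (400 μg in 0.01 M PBS). Test agent was given intratracheally, either admixed with the enzyme or predosed (shortest interval 6 h). Dose interval is the longest with significant lesion inhibition. At 24 h, wet lung weight/body weight and lavage red/white cells (Coulter) were measured. Results are % reduction scaled between the HNE and saline controls (p = 0.05).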

A short description of experiment [2]: Percent reduction in leukocytes following elastase challenge/treatment. The class given is functional. Details: concentration or dose not given beside the values. The gist of the method: as §1
Experiment [3] can be described thus: Percentage reduction in erythrocytes following elastase challenge/treatment. The class given is functional. More on the design: concentration or dose not given beside the values. The gist of the method: as §1
The target in experiment [4] is T2, Neutrophil elastase (Homo sapiens) (UniProt P08246).
T2 sequence (whole entry): T1 sequence (P08246 whole entry)
To be noted: Lung.

Experiment [5] can be described thus: Evaluated for the percent reduction relative to HNE and saline controls of white blood cells. Format: functional. The gist of the method: as §1
In experiment [6] the test system is Cricetinae gen. sp. Nature of the experiment: Compound is evaluated for wet lung weight (LW) relative to body weight (Bw).Value is statistically significant relative to control (p = 0.05). The class given is functional. Summed up:
as §1

Experiment [7] is described as follows: Evaluated for the percent reduction relative to HNE and saline controls of red blood cells. Format: functional. Summed up:
as §1

The nature of experiment [8]: Evaluated for the percent reduction relative to HNE and saline controls of red blood cells. An asterisk (*) indicates (p = 0.05). The class given is functional. Summed up: as §1

Molecules are shown by their SMILES.

For `COC(=O)c1ccc2nc(C(=O)[C@@H](NC(=O)[C@@H]3CCCN3C(=O)[C@@H](NC(=O)OCc3ccccc3)C(C)C)C(C)C)oc2c1`, the Ki on Neutrophil elastase turned out to be 0.55 nM.
On Neutrophil elastase, `CC(C)[C@H](NC(=O)[C@@H]1CCCN1C(=O)[C@@H](NC(=O)OCc1ccccc1)C(C)C)C(=O)c1nc2cc(C#N)ccc2o1` came in with a Ki of 1.8 nM.
Take `COc1ccc2oc(C(=O)[C@@H](NC(=O)[C@@H]3CCCN3C(=O)[C@@H](NC(=O)OCc3ccccc3)C(C)C)C(C)C)nc2c1`: the affinity on Neutrophil elastase corresponds to a Ki of 1.9 nM.
The molecule `CC(C)[C@H](NC(=O)[C@@H]1CCCN1C(=O)[C@@H](NC(=O)c1ccc(C(=O)NS(=O)(=O)c2ccc(Cl)cc2)cc1)C(C)C)C(=O)c1nc2ccccc2o1` yielded a Dose interval with Cricetinae gen. sp. [1] of 6 h. Further, the Reduction came to 84% in experiment [2] and 80% in experiment [3].
Regarding `COC(=O)c1ccc2oc(C(=O)[C@@H](NC(=O)[C@@H]3CCCN3C(=O)[C@@H](NC(=O)c3ccc(NC(=O)NS(=O)(=O)c4ccc(Cl)cc4)cc3)C(C)C)C(C)C)nc2c1`, the Reduction in [2] was -31%; in experiment [3], 13%. On Neutrophil elastase, this molecule showed an inhibition constant (Ki) of 0.06 nM. This molecule came in with a Lw/Bw in experiment [4] of 48.
On Neutrophil elastase, `CC(C)[C@H](NC(=O)[C@@H]1CCCN1C(=O)[C@@H](NC(=O)OCc1ccccc1)C(C)C)C(=O)c1nc2cc(CO[Si](C)(C)C(C)(C)C)ccc2o1` registered a Ki of 0.43 nM.
Still for that read-out and setting: the result for `COC(=O)Cc1ccc2oc(C(=O)[C@@H](NC(=O)[C@@H]3CCCN3C(=O)[C@@H](NC(=O)OCc3ccccc3)C(C)C)C(C)C)nc2c1` reads 1.1 nM.
`CC(C)[C@H](NC(=O)[C@@H]1CCCN1C(=O)[C@@H](NC(=O)c1ccc(C(=O)NS(=O)(=O)C(C)C)cc1)C(C)C)C(=O)c1nc2ccccc2o1`: the Reduction in experiment [2] stood at 70%; in [3], 60%. The molecule also displayed a Ki at Neutrophil elastase of 1.5 nM. In experiment [4], this molecule returned a Lw/Bw of 68.
With `CC(C)[C@H](NC(=O)[C@@H]1CCCN1C(=O)[C@@H](NC(=O)OCc1ccccc1)C(C)C)C(=O)c1nc2cc(CO)ccc2o1`, at Neutrophil elastase, the Ki worked out at 2.4 nM.
Regarding `CC(C)[C@H](NC(=O)[C@@H]1CCCN1C(=O)[C@@H](NC(=O)c1ccc(NC(=O)NS(=O)(=O)c2ccc(Cl)cc2)cc1)C(C)C)C(=O)c1nc2ccccc2o1`, in the experiment on Cricetinae gen. sp. [1], the Dose interval was 6 h. Besides, the Reduction is recorded as 82% in experiment [2] and 68% in [3].
With `CC(C)[C@H](NC(=O)[C@@H]1CCCN1C(=O)[C@@H](NC(=O)c1ccc(C(=O)OC(C)(C)C)cc1)C(C)C)C(=O)c1nc2ccccc2o1`, the values for the Reduction in experiment [5] and in experiment [7] were -14% and 29%, respectively. This molecule registered a Lw/Bw with Cricetinae gen. sp. [6] of 41.
Turning to `CC(C)[C@H](NC(=O)[C@@H]1CCCN1C(=O)[C@@H](NC(=O)c1ccc(NC(=O)NS(=O)(=O)c2ccccc2)cc1)C(C)C)C(=O)c1nc2ccccc2o1`, the Reduction in [2] is 31%; in experiment [3], 62%. At Neutrophil elastase, this molecule came in with a Ki of 0.6 nM. The Lw/Bw in experiment [4] was 63.
Consider `CC(C)[C@H](NC(=O)[C@@H]1CCCN1C(=O)[C@@H](NC(=O)c1ccc(S(N)(=O)=O)cc1)C(C)C)C(=O)c1nc2ccccc2o1`, for which the values for the Reduction in [2] and in experiment [3] were -42% and -44%, respectively.
With `CC(C)[C@H](NC(=O)[C@@H]1CCCN1C(=O)[C@@H](NC(=O)c1ccc(C(=O)NS(=O)(=O)c2ccc(Cl)cc2)cc1)C(C)C)C(=O)c1nc2cc(C(=O)O)ccc2o1`, the Reduction came out at 66% in [2] and 94% in experiment [3]. This molecule also displayed a Ki at Neutrophil elastase of 0.65 nM. In experiment [4], the Lw/Bw stood at 63.
In turn, `CC(C)[C@H](NC(=O)[C@@H]1CCCN1C(=O)[C@@H](NC(=O)OCc1ccccc1)C(C)C)C(=O)c1nc2cc(C(=O)O)ccc2o1` displayed a Ki on Neutrophil elastase of 4.2 nM.
The molecule `COC(=O)c1ccc2oc(C(=O)[C@@H](NC(=O)[C@@H]3CCCN3C(=O)[C@@H](NC(=O)OCc3ccccc3)C(C)C)C(C)C)nc2c1` showed a Ki on Neutrophil elastase of 0.37 nM.
Turning to `COC(=O)c1ccc(C(=O)N[C@H](C(=O)N2CCC[C@H]2C(=O)N[C@H](C(=O)c2nc3ccccc3o2)C(C)C)C(C)C)cc1`, the Reduction in [2] is on record as -5%; in [7], 17%.
As to `COC(=O)c1ccc2oc(C(=O)[C@@H](NC(=O)[C@@H]3CCCN3C(=O)[C@@H](NC(=O)c3ccc(S(N)(=O)=O)cc3)C(C)C)C(C)C)nc2c1`, the Reduction in experiment [2] was 30%; in [3] it was -32%. Moreover, the Lw/Bw in experiment [4] came to 15.
Regarding `CC(C)[C@H](NC(=O)[C@@H]1CCCN1C(=O)[C@@H](NC(=O)c1ccc(C(=O)NS(=O)(=O)c2ccc(Cl)cc2)cc1)C(C)C)C(=O)c1nc2cc(O)ccc2o1`, the results for the Reduction in experiment [2] and in [3] were 40% and 57%, respectively. Besides, in experiment [4], the Lw/Bw came to 38.
For `CC(C)[C@H](NC(=O)[C@@H]1CCCN1C(=O)[C@@H](NC(=O)c1ccc(C(=O)O)cc1)C(C)C)C(=O)c1nc2ccccc2o1`, the Reduction is given as 49% in experiment [8] and -1% in experiment [2].
In the case of `COC(=O)c1ccc2oc(C(=O)[C@@H](NC(=O)[C@@H]3CCCN3C(=O)[C@@H](NC(=O)c3ccc(C(=O)NS(=O)(=O)c4ccc(Cl)cc4)cc3)C(C)C)C(C)C)nc2c1`, the Reduction in experiment [2] is -32%; in [3] it was 71%. On Neutrophil elastase, the affinity corresponds to a Ki of 0.1 nM. For the same molecule, the Lw/Bw in experiment [4] came out at 67.
Turning to `CC(C)[C@H](NC(=O)[C@@H]1CCCN1C(=O)[C@@H](NC(=O)c1ccc(C(=O)NS(=O)(=O)c2ccc(Cl)cc2)cc1)C(C)C)C(=O)c1nc2cc(CO)ccc2o1`, the Reduction in [2] was 39%; in experiment [3], 46%. Also, the Ki on Neutrophil elastase is 0.66 nM. This molecule came in with a Lw/Bw in [4] of 30.
`CC(C)[C@H](NC(=O)[C@@H]1CCCN1C(=O)[C@@H](NC(=O)c1ccc(C(=O)NS(=O)(=O)c2ccccc2)cc1)C(C)C)C(=O)c1nc2ccccc2o1` showed a Dose interval in the experiment with Cricetinae gen. sp. [1] of 6 h. For the same molecule, the Reduction in experiment [2] came to 64%; in experiment [3], 58%. Further, at Neutrophil elastase, the Ki came out at 0.5 nM. In experiment [4], this molecule had a Lw/Bw of 29.
As for `COC(=O)c1ccc2oc(C(=O)[C@@H](NC(=O)[C@@H]3CCCN3C(=O)[C@@H](NC(=O)c3ccc(NS(=O)(=O)C(F)(F)F)cc3)C(C)C)C(C)C)nc2c1`, the Reduction in experiment [2] came out at 77%; in experiment [3] it was 82%. On Neutrophil elastase, this molecule gave an inhibitory constant (Ki) of 0.3 nM. In experiment [4], the Lw/Bw was 71.
`COC(=O)c1ccc2nc(C(=O)[C@@H](NC(=O)[C@@H]3CCCN3C(=O)[C@@H](NC(=O)c3ccc(C(=O)NS(=O)(=O)c4ccc(Cl)cc4)cc3)C(C)C)C(C)C)oc2c1`: the Reduction is given as 72% in experiment [2] and 76% in [3].
At Neutrophil elastase, `CC(C)[C@H](NC(=O)[C@@H]1CCCN1C(=O)[C@@H](NC(=O)OCc1ccccc1)C(C)C)C(=O)c1nc2cc(Cl)ccc2o1` had a Ki of 1.1 nM.
In the case of `CC(C)[C@H](NC(=O)[C@@H]1CCCN1C(=O)[C@@H](NC(=O)OCc1ccccc1)C(C)C)C(=O)c1nc2cc(C(=O)ON)ccc2o1`, the inhibition constant Ki at Neutrophil elastase was 1 nM.
On to `COc1ccc2oc(C(=O)[C@@H](NC(=O)[C@@H]3CCCN3C(=O)[C@@H](NC(=O)c3ccc(C(=O)NS(=O)(=O)c4ccc(Cl)cc4)cc3)C(C)C)C(C)C)nc2c1`, for which the results for the Reduction in [2] and in [3] were 24% and 21%, respectively. The same molecule gave a Ki on Neutrophil elastase of 0.66 nM. The molecule further registered a Lw/Bw in [4] of 48.
`CC(C)[C@H](NC(=O)[C@@H]1CCCN1C(=O)[C@@H](NC(=O)OCc1ccccc1)C(C)C)C(=O)c1nc2cc(CC(=O)O)ccc2o1` displayed a Ki at Neutrophil elastase of 4.4 nM.
As to `CC(C)[C@H](NC(=O)[C@@H]1CCCN1C(=O)[C@@H](NC(=O)c1ccc(C(=O)NS(C)(=O)=O)cc1)C(C)C)C(=O)c1nc2ccccc2o1`, the Reduction was found to be 78% in [2] and 84% in experiment [3]. The molecule also returned a Ki on Neutrophil elastase of 4.6 nM. The molecule also registered a Lw/Bw in [4] of 87.
